# Tests used:
# [1] = molecular target: T1, Adrenergic receptor alpha-1 (Rattus norvegicus, UniProt P15823+P23944+P43140); assay: Binding affinity against alpha-1 adrenergic receptor in rat using [3H]prazosin as radioligand
# T1 sequence (P15823 whole entry): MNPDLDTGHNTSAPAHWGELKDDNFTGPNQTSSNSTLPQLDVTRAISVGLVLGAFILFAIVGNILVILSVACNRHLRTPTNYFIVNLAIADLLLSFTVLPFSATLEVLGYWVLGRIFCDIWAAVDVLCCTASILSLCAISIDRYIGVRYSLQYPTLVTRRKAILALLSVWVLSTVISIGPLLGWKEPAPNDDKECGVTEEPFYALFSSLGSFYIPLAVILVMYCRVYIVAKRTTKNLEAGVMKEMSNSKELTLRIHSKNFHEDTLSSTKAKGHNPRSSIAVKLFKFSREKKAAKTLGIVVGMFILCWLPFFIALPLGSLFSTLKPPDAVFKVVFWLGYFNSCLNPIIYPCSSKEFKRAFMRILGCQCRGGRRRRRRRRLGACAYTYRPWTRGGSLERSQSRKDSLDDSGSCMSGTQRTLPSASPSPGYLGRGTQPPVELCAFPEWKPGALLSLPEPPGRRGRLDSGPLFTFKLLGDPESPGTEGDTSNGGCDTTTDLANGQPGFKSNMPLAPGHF
# T1 sequence (P23944 whole entry): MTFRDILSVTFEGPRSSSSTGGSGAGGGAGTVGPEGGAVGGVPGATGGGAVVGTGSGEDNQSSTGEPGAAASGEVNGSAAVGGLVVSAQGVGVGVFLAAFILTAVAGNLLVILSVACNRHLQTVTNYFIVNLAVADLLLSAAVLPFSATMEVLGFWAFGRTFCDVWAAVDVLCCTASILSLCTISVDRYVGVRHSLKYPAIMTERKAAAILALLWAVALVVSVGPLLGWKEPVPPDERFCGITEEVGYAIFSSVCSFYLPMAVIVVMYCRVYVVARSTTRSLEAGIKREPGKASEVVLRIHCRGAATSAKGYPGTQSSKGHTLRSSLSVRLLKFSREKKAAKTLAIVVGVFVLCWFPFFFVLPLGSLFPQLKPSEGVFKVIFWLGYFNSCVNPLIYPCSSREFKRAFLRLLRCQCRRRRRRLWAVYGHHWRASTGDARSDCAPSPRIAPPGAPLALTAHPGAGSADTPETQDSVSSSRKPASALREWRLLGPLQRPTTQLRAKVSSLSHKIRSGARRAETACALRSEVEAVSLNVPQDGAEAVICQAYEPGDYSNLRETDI
# T1 sequence (P43140 whole entry): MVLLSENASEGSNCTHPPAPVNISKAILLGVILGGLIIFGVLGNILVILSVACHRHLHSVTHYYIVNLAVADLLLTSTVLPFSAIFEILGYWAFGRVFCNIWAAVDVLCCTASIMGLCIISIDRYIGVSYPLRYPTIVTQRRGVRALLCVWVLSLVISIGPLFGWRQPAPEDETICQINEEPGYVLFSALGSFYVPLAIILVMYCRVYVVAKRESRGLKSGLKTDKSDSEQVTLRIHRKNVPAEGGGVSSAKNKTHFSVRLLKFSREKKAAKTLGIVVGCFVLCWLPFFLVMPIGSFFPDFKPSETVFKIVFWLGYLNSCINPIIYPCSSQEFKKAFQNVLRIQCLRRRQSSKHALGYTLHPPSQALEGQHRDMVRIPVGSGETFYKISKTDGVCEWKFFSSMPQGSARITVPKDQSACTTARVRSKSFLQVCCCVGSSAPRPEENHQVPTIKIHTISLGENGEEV
# Summary of the method: (§1)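 Male Sprague-Dawley rat liver membranes (50-150 µg/mL protein) in 50 mM Tris-HCl pH 7.7 with [3H]prazosin. Incubated 50 min at 25 °C; phentolamine 10^-5 M defined nonspecific binding. At least four concentrations from 10^-10 to 10^-3 M, each in duplicate. Bound ligand was filtered and counted by scintillation.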
# [2] = molecular target: T2, Adrenergic receptor alpha-2 (Rattus norvegicus, UniProt P22086+P19328+P22909); assay: Binding affinity towards alpha-2 adrenergic receptor in rat using [3H]rauwolscine as radioligand
# T2 sequence (P22086 whole entry): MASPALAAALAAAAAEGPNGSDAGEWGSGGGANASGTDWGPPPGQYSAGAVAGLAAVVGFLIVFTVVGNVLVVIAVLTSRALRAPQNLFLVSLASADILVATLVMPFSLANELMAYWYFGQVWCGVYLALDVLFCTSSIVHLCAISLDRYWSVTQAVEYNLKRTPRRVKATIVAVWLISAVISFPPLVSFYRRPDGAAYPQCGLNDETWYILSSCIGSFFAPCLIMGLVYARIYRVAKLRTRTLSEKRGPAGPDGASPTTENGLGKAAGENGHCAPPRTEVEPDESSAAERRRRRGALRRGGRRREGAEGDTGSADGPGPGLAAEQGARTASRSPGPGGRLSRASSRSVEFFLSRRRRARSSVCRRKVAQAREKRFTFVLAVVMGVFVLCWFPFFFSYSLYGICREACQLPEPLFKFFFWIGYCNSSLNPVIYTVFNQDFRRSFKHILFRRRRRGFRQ
# T2 sequence (P19328 whole entry): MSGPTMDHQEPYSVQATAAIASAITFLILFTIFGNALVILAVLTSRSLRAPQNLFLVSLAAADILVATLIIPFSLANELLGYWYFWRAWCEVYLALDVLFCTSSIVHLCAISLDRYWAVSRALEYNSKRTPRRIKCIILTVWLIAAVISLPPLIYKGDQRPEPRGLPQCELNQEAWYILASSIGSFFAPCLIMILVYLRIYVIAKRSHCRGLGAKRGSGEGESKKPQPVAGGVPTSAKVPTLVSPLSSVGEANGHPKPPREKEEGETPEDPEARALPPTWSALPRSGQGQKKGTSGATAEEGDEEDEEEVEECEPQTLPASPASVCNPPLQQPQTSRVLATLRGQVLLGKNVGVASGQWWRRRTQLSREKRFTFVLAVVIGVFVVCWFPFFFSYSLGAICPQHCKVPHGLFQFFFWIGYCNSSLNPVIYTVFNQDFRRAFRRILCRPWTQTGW
# T2 sequence (P22909 whole entry): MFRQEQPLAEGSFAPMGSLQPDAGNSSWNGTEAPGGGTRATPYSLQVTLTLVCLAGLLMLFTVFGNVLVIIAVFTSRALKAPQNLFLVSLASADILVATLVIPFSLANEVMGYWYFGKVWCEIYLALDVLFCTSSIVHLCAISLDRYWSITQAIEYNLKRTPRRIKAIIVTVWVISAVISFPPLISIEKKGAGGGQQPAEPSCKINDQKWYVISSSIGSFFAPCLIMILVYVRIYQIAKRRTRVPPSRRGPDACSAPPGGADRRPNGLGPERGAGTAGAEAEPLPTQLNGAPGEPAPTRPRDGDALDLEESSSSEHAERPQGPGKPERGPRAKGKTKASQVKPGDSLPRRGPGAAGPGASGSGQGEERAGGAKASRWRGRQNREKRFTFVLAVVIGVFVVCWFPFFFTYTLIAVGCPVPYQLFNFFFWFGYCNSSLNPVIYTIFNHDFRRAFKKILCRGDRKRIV
# Summary of the method: as §1, with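 “cerebral cortex” for “liver”, “[3H]rauwolscine.” for “[3H]prazosin.”, “2 h” for “50 min”, “4” for “25”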
# [3] = molecular target: Adrenergic receptor alpha (Rattus norvegicus) (UniProt P15823+P23944+P43140+P22086+P19328+P22909); assay: Relative affinities for Alpha1 and alpha-2 adrenergic receptors in rat
Compound,Ki [1],Ki [2],Ratio [3]
Brc1c(NC2=NCCN2)ccc2nccnc12 [BRIMONIDINE],0.74 µM,,
NCC1CCCc2cc(O)c(O)cc21 (configuration not stated),15 µM,5.1 µM,
CCCN(CCC)CC1CCc2cc(O)c(O)cc21 (configuration not stated),29 µM,0.69 µM,
CNCC1CCCc2cc(O)c(O)cc21 (configuration not stated),8.7 µM,1.3 µM,
CN(C)CC1CCCc2cc(O)c(O)cc21 (configuration not stated),13 µM,0.7 µM,
NCC1CCc2c1ccc(O)c2O (configuration not stated),8.6 µM,0.015 µM,560
CN(C)CC1CCc2c1ccc(O)c2O (configuration not stated),6.9 µM,0.025 µM,270
CCN(CC)CC1CCCc2c1ccc(O)c2O (configuration not stated),3.1 µM,0.25 µM,13
CC(C)NCC1CCCc2cc(O)c(O)cc21 (configuration not stated),14 µM,2.5 µM,
NCC(O)c1ccc(O)c(O)c1F (configuration not stated),25 µM,1.4 µM,
CN(C)CC1CCCc2c1ccc(O)c2O (configuration not stated),13 µM,0.66 µM,
CCCN(CCC)CC1CCc2c1ccc(O)c2O (configuration not stated),7.4 µM,0.47 µM,16
NCC1CCc2cc(O)c(O)cc21 (configuration not stated),26 µM,0.52 µM,
NCC1CCCCc2c1ccc(O)c2O (configuration not stated),27 µM,0.88 µM,30
NCC1Cc2cc(O)c(O)cc21 (configuration not stated),5 µM,0.2 µM,
CCNCC1CCc2c1ccc(O)c2O (configuration not stated),2.5 µM,0.13 µM,20

Compound,Ki [1],Ki [2],Ratio [3]
CC(C)NCC1CCCc2c1ccc(O)c2O (configuration not stated),6.6 µM,4.7 µM,
CCN(CC)CC1CCc2c1ccc(O)c2O (configuration not stated),3.6 µM,0.32 µM,11
CC(C)NCC1CCc2c1ccc(O)c2O (configuration not stated),4.6 µM,0.66 µM,6.9
CCCN(CCC)CC1CCCc2c1ccc(O)c2O (configuration not stated),7.9 µM,0.18 µM,
CCNCC1CCCc2c1ccc(O)c2O (configuration not stated),7.9 µM,0.2 µM,40
CCCN(CCC)CC1CCCc2cc(O)c(O)cc21 (configuration not stated),16 µM,0.6 µM,
CN(C)CC1CCc2cc(O)c(O)cc21 (configuration not stated),13 µM,0.86 µM,
NCC1CCCCc2cc(O)c(O)cc21 (configuration not stated),11 µM,19 µM,
CNCC1CCc2c1ccc(O)c2O (configuration not stated),2 µM,0.007 µM,290
CC(C)NCC1CCc2cc(O)c(O)cc21 (configuration not stated),11 µM,3.8 µM,
NCC(O)c1cc(O)c(O)cc1F (configuration not stated),0.65 µM,,
CNCC1CCCc2c1ccc(O)c2O (configuration not stated),7.9 µM,0.044 µM,
NCC1CCCc2c1ccc(O)c2O (configuration not stated),13 µM,0.047 µM,
NCC1Cc2c1ccc(O)c2O (configuration not stated),16 µM,0.17 µM,98
CN(C)CC1Cc2c1ccc(O)c2O (configuration not stated),3.3 µM,0.021 µM,160
